T cruzi inh – blocks replication of Trypanosoma cruzi | hit rate 1.4% among 300,000 | inhibition, % (no concentration beside the values) | T. cruzi beta-gal in NIH3T3, luminescence, 90 h;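 active = mean inhibition across valid replicates above about 55%, limit read from the data; inconclusive = mean below that limit but half or more replicates reach it; inactive = mean below it, under half of replicates reach it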;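 also: signal also drops with host cell toxicity which is not excluded here; 0% = plate median of DMSO wells and 100% = zero luminescence signal; higher percent means less beta-gal luminescence so fewer parasites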
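System – NIH/3T3 host cells with β-galactosidase reporter T. cruzi · Doses – single 50 nL compound addition per well in DMSO · Reagent – 5000 T. cruzi trypomastigotes/well · Medium – Low-serum DMEM with 2% FBS · Timing – ≥90 h infection period, 3 h prior cell attachment · Evaluation – parasite load inhibition, % · Technique – GalScreen luminescence, 60 min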
CSC inhib – blocks cancer stem cells. hit rate 1.1% among 300,000. AID 2717. cancer stem cell-like cells viability, luminescence. inhibition, % at 7.5 µM; in the data active = inhibition above about 75%; inconclusive = no clear call, values can overlap the other calls; tested in HMLE shEcad cells
Mdm2-MdmX inh – human Mdm2/MdmX binding inhibition; SaOS-2 split-luciferase Mdm2/MdmX complementation, luminescence; inhibition, % at 8 µM; hit rate 3% among 330,000; AID 485346;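 active = inhibition of at least 50% at 8 µM in the primary screen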
Target sequence (O15151 whole entry, looked up): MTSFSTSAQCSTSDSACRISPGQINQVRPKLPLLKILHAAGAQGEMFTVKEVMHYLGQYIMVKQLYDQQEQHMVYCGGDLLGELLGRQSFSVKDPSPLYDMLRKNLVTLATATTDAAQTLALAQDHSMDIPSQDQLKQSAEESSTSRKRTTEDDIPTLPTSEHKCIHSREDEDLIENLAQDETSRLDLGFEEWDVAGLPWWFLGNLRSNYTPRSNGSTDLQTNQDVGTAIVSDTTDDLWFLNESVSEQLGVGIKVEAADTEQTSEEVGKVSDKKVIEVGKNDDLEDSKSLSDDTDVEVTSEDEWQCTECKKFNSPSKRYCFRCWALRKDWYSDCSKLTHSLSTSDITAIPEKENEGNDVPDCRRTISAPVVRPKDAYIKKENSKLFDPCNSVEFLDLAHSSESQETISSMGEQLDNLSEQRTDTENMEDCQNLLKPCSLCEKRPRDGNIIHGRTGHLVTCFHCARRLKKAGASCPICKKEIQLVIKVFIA
Target sequence (Q00987 whole entry, looked up): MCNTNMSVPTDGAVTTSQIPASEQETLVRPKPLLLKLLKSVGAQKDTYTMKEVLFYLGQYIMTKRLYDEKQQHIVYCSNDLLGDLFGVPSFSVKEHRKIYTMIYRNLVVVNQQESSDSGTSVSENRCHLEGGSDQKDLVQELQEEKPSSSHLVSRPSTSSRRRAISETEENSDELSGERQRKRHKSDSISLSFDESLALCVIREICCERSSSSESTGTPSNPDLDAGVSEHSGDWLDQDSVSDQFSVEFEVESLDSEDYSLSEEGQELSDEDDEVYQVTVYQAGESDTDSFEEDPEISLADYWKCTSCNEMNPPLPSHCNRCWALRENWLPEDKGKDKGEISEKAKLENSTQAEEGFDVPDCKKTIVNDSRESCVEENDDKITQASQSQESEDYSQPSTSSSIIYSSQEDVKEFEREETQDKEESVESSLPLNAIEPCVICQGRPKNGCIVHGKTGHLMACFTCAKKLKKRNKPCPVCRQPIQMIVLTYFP
SKKanGAS inh – inhibitors of SKKanGAS S. pyogenes growth in kanamycin (SK-promoter or general growth effect). BacTiter-Glo, 6 h. inhibition, % at 7.5 µM. hit rate 1.3% among 300,000. AID 1662;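 active = mean replicate score, as percent of positive control median, at least 50; inconclusive = mean below 50 but one replicate at or above 50; inactive = mean and every replicate below 50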;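 also: strain carries kanamycin resistance gene driven by streptokinase promoter and grows in 40 µg/ml kanamycin; loss of luminescence reflects streptokinase promoter inhibition or plain growth inhibition; 0% = median of DMSO wells and 100% = positive control at its reference dose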
aSyn UTR inh – 5' untranslated region of α-synuclein, MLPCN primary screen; alpha-synuclein 5'UTR reporter, inhibitor activity; inhibition, % (tested at 7.5 µM); hit rate 0.82% among 300,000; AID 1813; in the data active = inhibition above about 60%; inconclusive = no clear call, values can overlap the other calls;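 also: H4 neuroglioblastoma cells stably carrying SNCA 5'UTR luciferase fusion; 0% = DMSO wells and 100% = positive control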
Mdm2-MdmX conf – confirmation of human Mdm2/MdmX interaction inhibitors | hit rate 55% among 10,000 | shares compounds with Mdm2-MdmX inh | Mdm2-MdmX binding, luminescent assay | inhibition, % at 8 µM | AID 489028; in the data active = inhibition above about 40%
Full FLuc ctr – inhibits full-length luciferase, flagging false Mdm2/MdmX hits; hit rate 77% among 6,200; shares compounds with Mdm2-MdmX inh; SaOS-2 full-length luciferase counterscreen, luminescence; inhibition, % at 8 µM;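 active = mean inhibition at 8 µM reaching about 37%, which flags the compound as non-specific, limit read from the data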;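 also: p53-null SaOS-2 cells with luciferase driven by a doxycycline-inducible promoter; compound on cells about two nights before reading with doxycycline added after day one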
* marks the source's active call; other numbers are inactive results; ? = inconclusive; . = not tested or not shown. Only some compounds are listed: those with a hit (about 5.4% of all), similar ones and a draw of the others.

SMILES	T cruzi inh	CSC inhib	Mdm2-MdmX inh	SKKanGAS inh	aSyn UTR inh	Mdm2-MdmX conf	Full FLuc ctr
O=C(CN(Cc1ccc(F)cc1)C(=O)CNS(=O)(=O)c1ccccc1)NCC1CCCO1 (stereo unspecified)	-12.9	-0.8	-2.9	1.5	-1.7	.	.
O=C1Nc2ccc(F)cc2C12OCCO2	-7.4	-1.3	2.4	0.9	1.3	.	.
O=C(CN1C(=O)c2ccccc2S1(=O)=O)Nc1cc(S(=O)(=O)N2CCCCC2)ccc1Cl	.	.	2.9	.	.	.	.
Cc1cccc(NC(=S)N=Nc2c(O)[nH]c3ccccc23)c1	64.3*	6.9	53.7*	97.3*	53.3	38.0	56.6*
COc1ccc2ccccc2c1/C=N/NC(=O)c1ccc(C)nc1	-1.6	2.8	-17.9	15.4	2.0	.	.
NS(=O)(=O)c1ccc(CCNC(=O)CSc2nc3ccsc3c(=O)n2CCCCC(=O)O)cc1	3.9	-17.5	30.3	-10.8	-15.0	.	.
CCCCNC(=O)CCc1nc2cccnc2n1Cc1ccccc1	-11.4	-4.7	4.5	-1.4	6.4	.	.
CC[C@H](C)Cc1cn([C@@H](CCCCNC(=O)OC(C)(C)C)C(=O)NCCCCCCCCCCC(=O)N2CCN(C(=O)OC(C)(C)C)CC2)nn1	.	14.6	10.0	.	.	.	.
C=C(C)Cn1c(SCC(=O)N/N=C/c2c(O)ccc3ccccc23)nc2ccccc2c1=O	27.1	103.3*	82.6*	5.5	-6.7	56.3*	31.4
COCCn1c(N)c(S(=O)(=O)c2cccs2)c2nc3ccccc3nc21	8.3	-13.8	30.7	-2.0	16.8	.	.
CCCCC(=O)NC(c1ccc(Cl)cc1)c1ccc2cccnc2c1O (stereo unspecified)	71.4*	153.0*	77.1*	70.0*	55.9	85.8*	11.3
CCOC(=O)c1ccc2nc3c(cc2c1)CCS3	12.9	6.9	-67.4	-1.1	-148.5	.	.
N#CC1CCN(C(=O)c2ccc3c(Cl)c4c(nc3c2)CCCC4)CC1	2.9	1.7	52.4*	-4.3	-16.4	-15.2	.
CC(C)c1ccc(Nc2nnc(SC3CCOC3=O)s2)cc1 (stereo unspecified)	1.7	-10.3	52.2*	-8.5	-0.8	-3.2	.
Cn1cc([N+](=O)[O-])c(C(=O)Nc2nc(-c3ccc(Cl)cc3)cs2)n1	-20.5	103.0*	93.9*	32.4	62.8*	90.5*	44.1*
COc1ccc(S(=O)(=O)N2CCCCCC2)cc1C(=O)NCc1ccc(C)cc1	.	-10.3	16.6	.	.	.	.
O=C(NCc1nc2ccccc2[nH]1)C1=C[C@@H](C2CCCCC2)C[C@@H](OCc2ccc(CO)cc2)O1	37.5	2.3	37.3	30.7	25.3	.	.
Cc1cc(C)cc(S(=O)(=O)c2cn(C)c3cc(N4CCN(C)CC4)c(F)cc3c2=O)c1	-2.4	1.2	96.4*	-21.6	-7.9	11.8	.
NC(N)=N/N=C/c1ccc(OS(=O)(=O)c2ccccc2)cc1	57.0*	11.8	57.2*	-1.5	-21.1	36.0	81.8*
CC(C)(C)OC(=O)NCCc1nnc(SCc2ccccc2Cl)o1	26.0	-13.0	15.3	0.7	5.0	.	.
CC(NC(=O)/C(C#N)=C/c1ccc(Cl)c([N+](=O)[O-])c1)c1ccccc1 (stereo unspecified)	32.3	11.0	99.7*	4.6	0.2	67.0*	29.0
CC[n+]1c(C=C2C=C(C)OC(C)=C2)sc2ccccc21	72.7*	.	75.4*	5.4	9.1	70.0*	55.6*
Cc1ccccc1OCCNc1cc(N2CC(C)NC(C)C2)ccc1[N+](=O)[O-] (stereo unspecified)	44.2	.	80.5*	6.7	-37.3	30.1	.
Clc1ccc(-c2cccs2)nn1	-3.6	.	-14.6	-2.3	-13.6	.	.
O=C(CNc1cccc2ccccc12)N/N=C/C(Br)=C/c1ccccc1	-20.4	47.0	59.1*	-8.7	-14.0	37.2	47.0*
SMILES	T cruzi inh	CSC inhib	Mdm2-MdmX inh	SKKanGAS inh	aSyn UTR inh	Mdm2-MdmX conf	Full FLuc ctr
C=CCNc1nc(-c2cccc(OC)c2O)nc2ccccc12	8.9	11.4	9.1	-10.1	-13.8	.	.
CCN1CCN(CCNC(=O)c2ccc3c(c2)N(Cc2ccc(F)cc2)C(=O)/C(=C/c2ccccc2)S3)CC1	53.5	103.2*	95.7*	22.5	27.1	74.2*	22.7
CC(C)=CCC/C(C)=C/CNC(=O)CC1C[C@H](C(=O)N(C(C)C)C(C)C)[C@@]2(C)c3[nH]c4ccccc4c3CCN2C1=O (stereo partly specified)	.	.	52.6*	.	.	-10.3	.
C[C@@H](C[C@@H](O)[C@H](O)C(C)(C)O)[C@@H]1CC[C@]2(C)C3=CC[C@H]4C(C)(C)C(=O)CC[C@]4(C)[C@H]3CC[C@@]12C	47.5	-5.8	50.6*	96.3*	-3.9	40.2*	96.4*
CC1=C(C(=O)Nc2cccc(F)c2)C(c2ccsc2)C2=C(CC(C)(C)CC2=O)N1 (stereo unspecified)	-24.3	64.7	54.2*	-1.2	18.9	53.6*	55.2*
CCOC(=O)c1ccc(S(=O)(=O)N2CCC(C(=O)O)CC2)cc1	-15.0	-2.4	21.5	-3.1	-4.5	.	.
COc1ccc(CN2CCN(c3ccc(F)cc3)CC2)c(OC)c1OC	-4.7	-5.3	9.5	-2.1	14.3	.	.
CCOc1cc(N2CCOCC2)c(OCC)cc1NC(=O)C(NC(=O)c1ccco1)C(C)C (stereo unspecified)	-0.3	-5.6	24.0	11.9	-1.8	.	.
C#CCOCCOCCOCCNc1nc(N2CCN(C(=O)CCCCCCCCCCNC(=O)Cn3cc(CCCCCN)nn3)CC2)nc(N2CCN(C(=O)CCCCCCCCCCNC(=O)[C@H]([C@@H](C)CC)n3cc(CCCCCN)nn3)CC2)n1	.	-10.3	100.3*	.	.	20.8	.
COc1ccc(-c2nc(-c3ccncc3)no2)cc1	-20.1	3.6	.	-4.3	-52.7	.	.
COc1ccc(-c2noc(CCC(=O)NCc3cccnc3)n2)cc1	-3.4	-13.0	-9.6	9.1	2.6	.	.
CN(CC(=O)Nc1ccc(F)cc1)C(=O)CCc1nc2sc3c(c2c(=O)[nH]1)CCCC3	-7.1	-23.3	14.2	14.0	-1.4	.	.
Cc1ccc2c(c1)C(O)(CC(=O)/C=C/C=C/c1ccccc1)C(=O)N2 (stereo unspecified)	-9.0	-5.0	3.4	-8.8	-112.0	.	.
C=CCOC(=O)c1[nH]c2c(c1C)C(=O)CC(c1ccco1)C2 (stereo unspecified)	-19.3	7.4	63.3*	1.0	69.2*	55.5*	86.2*
COc1ccc(CCn2c(=N)c(C(=O)NC3CCCC3)cc3c(=O)n4cccc(C)c4nc32)cc1	50.5	-2.8	88.0*	10.1	-57.8	52.6*	57.7*
COc1ccc2c(c1)c1ccc3c(c1n2C)C(=O)C=CC3=O	.	.	92.5*	.	.	74.0*	57.8*
Clc1ncc(CN2CCN(Cc3ccccc3)CC2)s1	33.6	-0.8	5.0	-1.5	-41.2	.	.
O=C(CCCN1C(=O)/C(=C/c2ccccc2)SC1=S)Nc1cccc(O)c1	23.7	.	100.2*	4.0	1.5	93.0*	58.0*
Cc1c(C(=O)N/N=C/c2cccnc2)nnn1-c1nonc1N	-9.8	.	3.7	-5.1	-28.7	.	.
Cc1cccc([C@@H]2[C@@H]3C(=O)N(Cc4ccccc4)C(=O)[C@@H]3[C@]3(Cc4ccc(Cl)cc4)C(=O)N(c4ccc(Br)cc4)C(=O)N23)c1	40.1	-3.6	90.4*	-0.8	2.8	99.5*	49.4*
COc1cc(F)cc(-c2ccc3c(c2)c(-c2cccs2)c(-c2cc(OC)cc(OC)c2)n3C)c1	.	?	54.2*	.	.	54.6*	56.8*
